# Data reported in ChEMBL document CHEMBL4196210, “Depsipeptides Featuring a Neutral P1 Are Potent Inhibitors of Kallikrein-Related Peptidase 6 with On-Target Cellular Activity” (J Med Chem, 2018).
# pIC50, pKi: −log10 of the molar value. Calls of active or inactive are those of the source. No cut-off for these calls is given here.
# Experiments:
# Trypsin = Trypsin (Homo sapiens, UniProt P07477+P07478+P35030); assay: Inhibition of trypsin (unknown origin) pre-incubated for 30 mins before N-Boc-FSR-AMC substrate addition and measured after 30 mins; assay type: protein assay
# Coagulation factor X = Coagulation factor X (Homo sapiens, UniProt P00742); assay: Inhibition of factor 10a (unknown origin) pre-incubated for 30 mins before N-Boc-FSR-AMC substrate addition and measured after 30 mins
# Sequence of Coagulation factor X (P00742 41-179 limits assumed): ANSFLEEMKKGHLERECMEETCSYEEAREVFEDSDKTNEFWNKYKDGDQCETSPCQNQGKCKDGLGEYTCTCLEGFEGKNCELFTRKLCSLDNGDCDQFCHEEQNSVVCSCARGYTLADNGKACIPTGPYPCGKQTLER
# Sequence of Coagulation factor X (P00742 235-488 limits assumed): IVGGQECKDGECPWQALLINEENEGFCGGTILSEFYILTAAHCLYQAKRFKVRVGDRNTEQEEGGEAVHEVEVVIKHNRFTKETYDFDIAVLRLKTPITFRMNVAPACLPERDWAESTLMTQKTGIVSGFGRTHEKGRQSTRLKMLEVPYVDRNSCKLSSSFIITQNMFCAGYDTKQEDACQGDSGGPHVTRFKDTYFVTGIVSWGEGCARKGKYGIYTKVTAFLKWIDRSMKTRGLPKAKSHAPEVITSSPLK
# Method in brief: (§1)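 Inhibitor (1:2 or 1:3 dilutions) or 2% DMSO for 30 min at rt, then N-Boc-FSR-AMC at 20 µM final. Fluorescence (ex 350/em 440) read every 60 s for 30 min. Slopes normalized to DMSO for dose-response; triplicates.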
# Prothrombin = Prothrombin (Homo sapiens, UniProt P00734); assay: Inhibition of thrombin (unknown origin) pre-incubated for 30 mins before N-Boc-FSR-AMC substrate addition and measured after 30 mins; method in brief: as §1
# [1] = Stability in DMEM supplemented with 10% (v/v) fetal bovine serum at 10 uM at 37 degC assessed as half life by HPLC-MS method; assay type: physicochemical; conditions: cattle, DMEM with 10% (v/v) fetal bovine serum
# Method in brief: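 Compound at 10 µM (0.2% DMSO) in DMEM with 10% FBS, 2 mM L-glutamine and 1% penicillin/streptomycin, plus 10 µM triazole internal standard, held at 37 °C. Sampled hourly to 10 h, then at 24 h, by HPLC-MS in SIM mode for parent and hydrolysis product.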
# Kallikrein-5 = target: T1, Kallikrein-5 (Homo sapiens, UniProt Q9Y337); assay: Inhibition of KLK5 (unknown origin) expressed in Pichia pastoris pre-incubated for 10 mins before Boc-ValProArg-AMC substrate addition and measured after 30 mins by fluorescence based assay
# T1 sequence (Q9Y337 whole entry): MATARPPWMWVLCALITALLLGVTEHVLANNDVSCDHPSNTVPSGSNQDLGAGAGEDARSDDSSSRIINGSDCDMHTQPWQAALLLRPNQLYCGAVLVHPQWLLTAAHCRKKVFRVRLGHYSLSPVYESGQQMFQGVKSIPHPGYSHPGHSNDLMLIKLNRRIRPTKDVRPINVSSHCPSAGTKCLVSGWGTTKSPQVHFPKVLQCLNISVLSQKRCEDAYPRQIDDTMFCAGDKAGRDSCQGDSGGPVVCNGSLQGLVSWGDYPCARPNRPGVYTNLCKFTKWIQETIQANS
# Kallikrein-13 = target: T2, Kallikrein-13 (Homo sapiens, UniProt Q9UKR3); assay: Inhibition of KLK13 (unknown origin) expressed in Pichia pastoris pre-incubated for 10 mins before Boc-ValProArg-AMC substrate addition and measured after 30 mins by fluorescence based assay
# T2 sequence (Q9UKR3 whole entry): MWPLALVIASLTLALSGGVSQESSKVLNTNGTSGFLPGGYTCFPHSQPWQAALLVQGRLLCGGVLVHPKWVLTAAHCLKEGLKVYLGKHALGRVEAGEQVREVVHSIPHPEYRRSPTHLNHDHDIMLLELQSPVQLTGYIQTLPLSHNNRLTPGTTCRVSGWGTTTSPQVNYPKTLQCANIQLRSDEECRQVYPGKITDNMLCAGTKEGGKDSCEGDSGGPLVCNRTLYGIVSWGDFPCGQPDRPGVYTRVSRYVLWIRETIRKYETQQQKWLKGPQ
# Kallikrein-8 = target: T3, Kallikrein-8 (Homo sapiens, UniProt O60259); assay: Inhibition of KLK8 (unknown origin) expressed in Pichia pastoris pre-incubated for 10 mins before Boc-ValProArg-AMC substrate addition and measured after 30 mins by fluorescence based assay
# T3 sequence (O60259 whole entry): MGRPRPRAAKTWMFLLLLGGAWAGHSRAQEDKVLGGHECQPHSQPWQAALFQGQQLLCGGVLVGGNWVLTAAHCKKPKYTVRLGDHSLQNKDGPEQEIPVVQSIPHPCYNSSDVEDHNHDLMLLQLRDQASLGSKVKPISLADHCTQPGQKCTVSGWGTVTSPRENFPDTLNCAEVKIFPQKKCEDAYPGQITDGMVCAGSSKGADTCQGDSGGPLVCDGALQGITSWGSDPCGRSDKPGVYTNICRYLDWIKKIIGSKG
# Kallikrein-14 = target: T4, Kallikrein-14 (Homo sapiens, UniProt Q9P0G3); assay: Inhibition of KLK14 (unknown origin) expressed in Pichia pastoris pre-incubated for 10 mins before Boc-ValProArg-AMC substrate addition and measured after 30 mins by fluorescence based assay
# T4 sequence (Q9P0G3 whole entry): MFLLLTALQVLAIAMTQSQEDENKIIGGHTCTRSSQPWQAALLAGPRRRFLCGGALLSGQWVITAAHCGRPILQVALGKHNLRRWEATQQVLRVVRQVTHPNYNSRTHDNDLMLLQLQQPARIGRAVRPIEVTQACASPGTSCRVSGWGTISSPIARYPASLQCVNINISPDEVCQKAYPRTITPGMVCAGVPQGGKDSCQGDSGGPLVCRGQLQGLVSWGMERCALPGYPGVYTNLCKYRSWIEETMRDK
# Kallikrein-7 = Kallikrein-7 (Homo sapiens, UniProt P49862); assay: Inhibition of KLK7 (unknown origin) expressed in Pichia pastoris pre-incubated for 10 mins before Leu-Leu-Val-Tyr-AMC substrate addition and measured after 30 mins by fluorescence based assay
# Sequence of Kallikrein-7 (P49862 whole entry): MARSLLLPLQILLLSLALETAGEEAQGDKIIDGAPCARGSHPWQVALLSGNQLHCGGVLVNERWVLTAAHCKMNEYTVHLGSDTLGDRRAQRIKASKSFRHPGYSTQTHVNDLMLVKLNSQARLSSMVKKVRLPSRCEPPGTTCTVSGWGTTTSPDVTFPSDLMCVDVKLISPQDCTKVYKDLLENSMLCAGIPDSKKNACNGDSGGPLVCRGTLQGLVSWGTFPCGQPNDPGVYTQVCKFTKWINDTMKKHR
# Method in brief: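 KLK7 at 33 nM final in 100 mM phosphate, 0.01% Tween-20, pH 8.5, with inhibitor (1:3 dilutions) or 2% DMSO for 10 min at rt. Reaction started with Leu-Leu-Val-Tyr-AMC at 500 µM final. Fluorescence (ex 380/em 460) read every 60 s for 30 min. Triplicates.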
# Kallikrein-6 [2] = target: T5, Kallikrein-6 (Homo sapiens, UniProt Q92876); assay: Inhibition of human KLK6 expressed in baculovirus/insect cell line system using Abz-KLRSSKQ-EDDnp substrate
# Kallikrein-6 [3] = target: T5, Kallikrein-6; assay: Inhibition of KLK6 in human FaDu cells assessed as reduction in cell proliferation at 300 nM incubated for 48 hrs by BrdU incorporation assay; assay type: cell-based
# Method in brief: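 FaDu cells treated daily for 48 h. Proliferation read as BrdU incorporation; average of 5 independent experiments ± standard deviation.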
# Kallikrein-6 [4] = target: T5, Kallikrein-6; assay: Inhibition of recombinant human KLK6 assessed as Kinact/Ki ratio using Boc-QAR-AMC substrate
SMILES,IC50 (Trypsin) [µM],pIC50 (Trypsin),other results
Cc1nn(-c2ccccc2)c(C)c1NC(=O)COC(=O)Cc1c(C)[nH]c2cccnc12,61,,
Cc1nn(-c2ccccc2)c(C)c1NC(=O)COC(=O)Cc1c(C)[nH]c2ncccc12,> 200,,
Cc1nn(-c2ccccc2)c(C)c1NC(=O)COC(=O)Cc1c(C)n(C)c2ccccc12,> 200,,
Cc1[nH]c2ccccc2c1CC(=O)NCC(=O)Nc1cnn(-c2ccccc2)c1C,34,,
Cc1nn(-c2ccccc2)c(C)c1NC(=O)COC(=O)Cn1c(=O)oc2ccccc21,190,,pIC50 (Coagulation factor X): < 3.70; pIC50 (Prothrombin): < 3.70
NCc1ccc(NC(=O)c2c([O-])ccc[n+]2Cc2nccn2Cc2ccccc2)cc1,0.18,,pIC50 (Coagulation factor X): < 4.30; pIC50 (Prothrombin): < 4.30
Cc1nn(-c2ccccc2)c(C)c1NC(=O)COC(=O)C(c1c(C)[nH]c2ccccc12)C(F)(F)F (centres undefined),> 200,,
Cc1nn(-c2ccccc2)c(C)c1NC(=O)C(OC(=O)C(C)c1c(C)[nH]c2ccccc12)C(F)(F)F (centres undefined),61,,half-life at 10 µM [1]: 101 min
Cc1nn(-c2ccccc2)c(C)c1NC(=O)COC(=O)Cc1c(C)[nH]c2cc(C(=N)N)ccc12,< 0.001,,pIC50 (Kallikrein-5): 6.89; pIC50 (Kallikrein-13): < 6.30; pIC50 (Kallikrein-8): 6.68; pIC50 (Kallikrein-14): 8.10; half-life at 10 µM [1]: 79.2 min; pIC50 (Kallikrein-7): < 6.30
Cc1nn(-c2ccccc2)c(C)c1NC(=O)C(OC(=O)Cc1c(C)[nH]c2ccccc12)C(F)(F)F (centres undefined),0.38,,half-life at 10 µM [1]: 25.5 min
Cc1nn(-c2ccccc2)c(C)c1NC(=O)COC(=O)Cc1c(C)[nH]c2ccc(C(=N)N)cc12,19,,
Cc1nn(-c2ccccc2)c(C)c1NC(=O)COC(=O)Cn1c(C)cc2ccccc21,,4.15 to 4.42,half-life at 10 µM [1]: 33.6 min; pIC50 (Coagulation factor X): < 3.70; pIC50 (Prothrombin): < 3.70
Cc1nn(-c2ccccc2)c(C)c1NC(=O)COC(=O)Cn1c(C)csc1=O,> 200,,pIC50 (Coagulation factor X): < 3.70; pIC50 (Prothrombin): < 3.70
CC(C)C[C@H](NC(=O)[C@H](CCCNC(=N)N)NC(=O)c1ccc(Cl)cc1)C(N)=O,,,pKi (Kallikrein-6 [2]): 5.82
Cc1nn(C)c(C)c1NC(=O)CNC(=O)Cc1c(C)[nH]c2cccnc12,> 50,,
Cc1nn(-c2ccccc2)c(C)c1NC(=O)COC(=O)c1c(C)[nH]c2ccccc12,> 200,,
Cc1nn(-c2ccccc2)c(C)c1NC(=O)CCOC(=O)Cc1c(C)[nH]c2ccccc12,> 200,,
Cc1nn(-c2ccccc2)c(C)c1NC(=O)COC(=O)Cn1c(C)nc2ccccc21,> 200,,
Cc1nn(-c2ccccc2)c(C)c1NC(=O)COC(=O)Nc1c(C)[nH]c2ccccc12,,,Activity (Kallikrein-6 [3]): inactive
Cc1nn(-c2ccccc2)c(C)c1NC(=O)COC(=O)Cn1cnc2ccccc2c1=O,> 200,,pIC50 (Coagulation factor X): < 3.70; pIC50 (Prothrombin): < 3.70
Cc1nn(-c2ccccc2)c(C)c1NC(=O)COC(=O)Cc1c(C)[nH]c2cccc(Cl)c12,> 200,,

SMILES,IC50 (Trypsin) [µM],pIC50 (Trypsin),other results
Cc1nn(-c2ccccc2)c(C)c1NC(=O)COC(=O)Cc1c(C)[nH]c2ccc(Cl)cc12,34,,
Cc1nn(-c2ccccc2)c(C)c1NC(=O)COC(=O)Cc1c(C(C)C)[nH]c2ccccc12,> 200,,
Cc1nn(-c2ccccc2)c(C)c1NC(=O)COC(=O)Cc1ccccc1,> 200,,pIC50 (Coagulation factor X): < 3.70; pIC50 (Prothrombin): < 3.70
C#Cc1ccc2c(CC(=O)OCC(=O)Nc3c(C)nn(-c4ccccc4)c3C)c(C)[nH]c2c1,24,,
O=C(Oc1cc(Cl)ccc1Cl)c1cc2cc(Cl)ccc2oc1=O,,,Ratio (Kallikrein-6 [4]): 131 M⁻¹ s⁻¹
Cc1[nH]c2ccccc2c1CC(=O)OCC(=O)Nc1ccc(N2CCOCC2)cc1,> 200,,
Cc1nn(-c2ccccc2)c(C)c1NC(=O)COC(=O)Cc1c(C)[nH]c2cnccc12,0.33,,
C#Cc1cccc2[nH]c(C)c(CC(=O)OCC(=O)Nc3c(C)nn(-c4ccccc4)c3C)c12,> 50,,
Cc1nn(-c2ccccc2)c(C)c1NC(=O)COC(=O)C(C)(C)c1c(C)[nH]c2ccccc12,> 200,,
Cc1[nH]c2cccnc2c1CC(=O)NCC(=O)Nc1onc(-c2ccccc2)c1C,50,,
Cc1nn(-c2ccccc2)c(C)c1NC(=O)COC(=O)CCc1c(C)[nH]c2ccccc12,> 200,,
Cc1nn(-c2ccccc2)c(C)c1NC(=O)C(NC(=O)Cc1c(C)[nH]c2ccccc12)C(F)(F)F (centres undefined),> 200,,
Cc1nn(-c2ccccc2)c(C)c1NC(=O)COC(=O)C(C)c1c(C)[nH]c2ccccc12 (centres undefined),> 200,,half-life at 10 µM [1]: 912 min
Cc1nn(-c2ccccc2)cc1NC(=O)CNC(=O)Cc1c(C)[nH]c2ccccc12,> 200,,
Cc1nn(-c2ccccc2)c(C)c1NC(=O)CNC(=O)Cc1c(C)[nH]c2cc(C(=N)N)ccc12,2.5,,
C#Cc1[nH]c2ccccc2c1CC(=O)OCC(=O)Nc1c(C)nn(-c2ccccc2)c1C,> 200,,
Cc1[nH]c2ccccc2c1CC(=O)OCC(=O)Nc1cncnc1,> 200,,
C#Cc1ccc2[nH]c(C)c(CC(=O)OCC(=O)Nc3c(C)nn(-c4ccccc4)c3C)c2c1,26,,
Cc1nn(-c2ccccc2)c(C)c1NC(=O)COC(=O)Cc1c[nH]c2ccccc12,150,,half-life at 10 µM [1]: 27 min
Cc1nn(-c2ccccc2)c(C)c1NC(=O)COC(=O)Cc1c(C)[nH]c2ccncc12,25,,
